Assay results as given in ChEMBL document CHEMBL4402598, “Design and Synthesis of Bitopic 2-Phenylcyclopropylmethylamine (PCPMA) Derivatives as Selective Dopamine D3 Receptor Ligands” (J Med Chem, 2020).

Tests used:
D(1A) dopamine receptor = D(1A) dopamine receptor (Homo sapiens, UniProt P21728); experiment: Displacement of [3H]-SCH23390 from recombinant human D1 receptor transiently expressed in HEKT cell membranes measured after 90 mins by microbeta scintillation counting method
D(2) dopamine receptor = D(2) dopamine receptor (Homo sapiens, UniProt P14416); experiment: Displacement of [3H]-N-methylspiperone from recombinant human D2 receptor stably expressed in fibroblast cell membranes measured after 90 mins by microbeta scintillation counting method
D(1B) dopamine receptor = D(1B) dopamine receptor (Homo sapiens, UniProt P21918); experiment: Displacement of [3H]-SCH23390 from recombinant human D5 receptor transiently expressed in HEKT cell membranes measured after 90 mins by microbeta scintillation counting method
[1] = target: 5-hydroxytryptamine receptor 2A (Homo sapiens, UniProt P28223); experiment: Agonist activity at 5HT2A receptor (unknown origin) expressed in HEK293 cells co-expressing Gq assessed as induction of calcium mobilization measured at 1 sec interval for 60 secs by Fluo-4 calcium dye based FLIPR assay; assay type: cell-based; conditions: hek293, 1 min
[2] = target: 5-hydroxytryptamine receptor 2B (Homo sapiens, UniProt P41595); experiment: Agonist activity at 5HT2B receptor (unknown origin) expressed in HEK293 cells co-expressing Gq assessed as induction of calcium mobilization measured at 1 sec interval for 60 secs by Fluo-4 calcium dye based FLIPR assay; assay type: cell-based; conditions: hek293, 1 min
[3] = target: T1, 5-hydroxytryptamine receptor 2C (Homo sapiens, UniProt P28335); experiment: Displacement of [3H]-Mesulergine from recombinant human 5HT2C receptor expressed in HEKT cell membranes measured after 90 mins by microbeta scintillation counting method
T1 sequence (P28335 whole entry): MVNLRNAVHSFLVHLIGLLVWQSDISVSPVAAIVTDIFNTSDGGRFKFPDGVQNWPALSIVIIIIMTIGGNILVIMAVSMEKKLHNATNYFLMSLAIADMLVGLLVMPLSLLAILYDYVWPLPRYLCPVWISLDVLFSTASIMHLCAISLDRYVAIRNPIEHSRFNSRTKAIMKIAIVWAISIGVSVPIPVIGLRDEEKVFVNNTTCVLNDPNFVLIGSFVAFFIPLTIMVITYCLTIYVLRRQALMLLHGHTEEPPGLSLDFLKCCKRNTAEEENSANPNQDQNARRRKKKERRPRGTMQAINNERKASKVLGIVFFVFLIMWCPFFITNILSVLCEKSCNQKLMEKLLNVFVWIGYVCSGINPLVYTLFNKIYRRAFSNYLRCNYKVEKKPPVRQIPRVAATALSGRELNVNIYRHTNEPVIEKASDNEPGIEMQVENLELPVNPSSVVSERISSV

D(4) dopamine receptor = target: T2, D(4) dopamine receptor (Homo sapiens, UniProt P21917); experiment: Displacement of [3H]-N-methylspiperone from recombinant human D4 receptor stably expressed in HEK cell membranes measured after 90 mins by microbeta scintillation counting method
T2 sequence (P21917 whole entry): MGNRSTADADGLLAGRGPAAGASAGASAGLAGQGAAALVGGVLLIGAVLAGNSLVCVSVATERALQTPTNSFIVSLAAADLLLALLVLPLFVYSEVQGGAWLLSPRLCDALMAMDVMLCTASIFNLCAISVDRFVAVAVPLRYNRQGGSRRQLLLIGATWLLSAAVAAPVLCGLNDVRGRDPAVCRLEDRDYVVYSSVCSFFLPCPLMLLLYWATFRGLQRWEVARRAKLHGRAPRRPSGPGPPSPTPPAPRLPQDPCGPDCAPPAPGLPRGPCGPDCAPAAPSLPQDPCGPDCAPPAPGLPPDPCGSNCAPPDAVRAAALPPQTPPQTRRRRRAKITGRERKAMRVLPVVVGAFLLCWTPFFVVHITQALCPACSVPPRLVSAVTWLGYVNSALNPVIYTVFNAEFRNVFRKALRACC

[4] = target: T1, 5-hydroxytryptamine receptor 2C; experiment: Antagonist activity at human 5HT2C receptor stably expressed in HEK293 cells co-expressing Gq assessed as inhibition of 5-HT-induced calcium mobilization preincubated for 15 mins followed by 5-HT addition and measured at 1 sec interval for 60 secs by Fluo-4 calcium dye based FLIPR assay; assay type: functional, cell-based
Summary of the method: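 5-HT2C stably transfected HEK293 cells, loaded with Fluo-4 Direct (HBSS, 20 mM HEPES pH 7.4, 2.5 mM probenecid; 50 min 37 °C, 10 min room temperature). Test compound added, then 5-HT (final 1 nM) 15 min later.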

[5] = Half life in ICR mouse at 10 mg/kg, po by LC-MS/MS analysis; assay type: ADME, organism-based; conditions: in vivo
Summary of the method: (§1)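 Male ICR mice (6-8 weeks, ~25 g) dosed with compound dissolved in saline, 5 mg/kg iv or 10 mg/kg po, nine animals per group. Samples stored at -80 °C; drug quantified by LC-MS/MS.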

[6] = Drug level in ICR mouse plasma at 10 mg/kg, po measured after 2 hrs by LC-MS/MS analysis; assay type: ADME, organism-based
Summary of the method: (§2)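 Male ICR mice (6-8 weeks, ~25 g) received compound in saline, 5 mg/kg iv or 10 mg/kg po. Brains collected at 0.5 and 2.0 h, saline-washed, weighed, homogenized in cold 50% methanol (1 g:3 mL). Plasma prepared from orbital blood. Samples held at -80 °C; LC-MS/MS quantitation. Brain/plasma ratio calculated from the two concentrations.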

[7] = Ratio of drug level in ICR mouse brain to plasma at 5 mg/kg, iv measured after 0.5 hrs by LC-MS/MS analysis; assay type: ADME, organism-based; conditions: read-out: BPR; summary of the method: as §2
[8] = Drug level in ICR mouse brain at 5 mg/kg, iv measured after 0.5 hrs by LC-MS/MS analysis; assay type: ADME, organism-based; summary of the method: as §2
[9] = Drug level in ICR mouse plasma at 5 mg/kg, iv measured after 2 hrs by LC-MS/MS analysis; assay type: ADME, organism-based; summary of the method: as §2
[10] = AUC (0 to t) in ICR mouse at 10 mg/kg, po by LC-MS/MS analysis; assay type: ADME, organism-based; conditions: in vivo; summary of the method: as §1
[11] = Ratio of drug level in ICR mouse brain to plasma at 10 mg/kg, po measured after 2 hrs by LC-MS/MS analysis; assay type: ADME, organism-based; conditions: read-out: BPR; summary of the method: as §2
[12] = Half life in ICR mouse at 5 mg/kg, iv by LC-MS/MS analysis; assay type: ADME, organism-based; conditions: in vivo; summary of the method: as §1
[13] = Cmax in ICR mouse at 10 mg/kg, po by LC-MS/MS analysis; assay type: ADME, organism-based; set-up: dose 10 mg/kg, route oral; conditions: in vivo; summary of the method: as §1
[14] = Clearance in ICR mouse at 5 mg/kg, iv by LC-MS/MS analysis; assay type: ADME, organism-based; conditions: in vivo; summary of the method: as §1
[15] = Ratio of drug level in ICR mouse brain to plasma at 10 mg/kg, po measured after 0.5 hrs by LC-MS/MS analysis; assay type: ADME, organism-based; conditions: read-out: BPR; summary of the method: as §2
[16] = Tmax in ICR mouse at 10 mg/kg, po by LC-MS/MS analysis; assay type: ADME, organism-based; conditions: in vivo; summary of the method: as §1
[17] = Drug level in ICR mouse brain at 10 mg/kg, po measured after 2 hrs by LC-MS/MS analysis; assay type: ADME, organism-based; summary of the method: as §2
[18] = Drug level in ICR mouse brain at 5 mg/kg, iv measured after 2 hrs by LC-MS/MS analysis; assay type: ADME, organism-based; summary of the method: as §2
[19] = Drug level in ICR mouse brain at 10 mg/kg, po measured after 0.5 hrs by LC-MS/MS analysis; assay type: ADME, organism-based; summary of the method: as §2
[20] = Drug level in ICR mouse plasma at 5 mg/kg, iv measured after 0.5 hrs by LC-MS/MS analysis; assay type: ADME, organism-based; summary of the method: as §2
[21] = MRT in ICR mouse at 5 mg/kg, iv by LC-MS/MS analysis; assay type: ADME, organism-based; conditions: in vivo; summary of the method: as §1
[22] = Drug level in ICR mouse plasma at 10 mg/kg, po measured after 0.5 hrs by LC-MS/MS analysis; assay type: ADME, organism-based; summary of the method: as §2
[23] = Oral bioavailability in ICR mouse at 10 mg/kg by LC-MS/MS analysis; assay type: ADME, organism-based; conditions: in vivo; summary of the method: as §1
[24] = Volume of distribution at steady state in ICR mouse at 5 mg/kg, iv by LC-MS/MS analysis; assay type: ADME, organism-based; conditions: in vivo, read-out: Vdss; summary of the method: as §1
[25] = MRT in ICR mouse at 10 mg/kg, po by LC-MS/MS analysis; assay type: ADME, organism-based; conditions: in vivo; summary of the method: as §1
[26] = AUC (0 to t) in ICR mouse at 5 mg/kg, iv by LC-MS/MS analysis; assay type: ADME, organism-based; conditions: in vivo; summary of the method: as §1
[27] = Ratio of drug level in ICR mouse brain to plasma at 5 mg/kg, iv measured after 2 hrs by LC-MS/MS analysis; assay type: ADME, organism-based; conditions: read-out: BPR; summary of the method: as §2

D(1B) dopamine receptor, sequence (P21918 whole entry): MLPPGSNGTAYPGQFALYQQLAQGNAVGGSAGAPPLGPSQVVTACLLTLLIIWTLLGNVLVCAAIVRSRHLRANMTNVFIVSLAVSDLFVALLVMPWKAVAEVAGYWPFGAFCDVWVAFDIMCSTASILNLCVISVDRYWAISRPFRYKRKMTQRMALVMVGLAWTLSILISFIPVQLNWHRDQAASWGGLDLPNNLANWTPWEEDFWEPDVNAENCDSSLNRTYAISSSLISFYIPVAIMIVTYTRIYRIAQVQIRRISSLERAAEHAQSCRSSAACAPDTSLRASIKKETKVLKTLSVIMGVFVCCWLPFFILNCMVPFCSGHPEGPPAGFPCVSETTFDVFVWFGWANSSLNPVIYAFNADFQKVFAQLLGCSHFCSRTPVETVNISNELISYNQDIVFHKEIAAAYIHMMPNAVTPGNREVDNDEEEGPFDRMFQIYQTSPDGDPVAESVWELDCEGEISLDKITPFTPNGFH
5-hydroxytryptamine receptor 2B, sequence (P41595 whole entry): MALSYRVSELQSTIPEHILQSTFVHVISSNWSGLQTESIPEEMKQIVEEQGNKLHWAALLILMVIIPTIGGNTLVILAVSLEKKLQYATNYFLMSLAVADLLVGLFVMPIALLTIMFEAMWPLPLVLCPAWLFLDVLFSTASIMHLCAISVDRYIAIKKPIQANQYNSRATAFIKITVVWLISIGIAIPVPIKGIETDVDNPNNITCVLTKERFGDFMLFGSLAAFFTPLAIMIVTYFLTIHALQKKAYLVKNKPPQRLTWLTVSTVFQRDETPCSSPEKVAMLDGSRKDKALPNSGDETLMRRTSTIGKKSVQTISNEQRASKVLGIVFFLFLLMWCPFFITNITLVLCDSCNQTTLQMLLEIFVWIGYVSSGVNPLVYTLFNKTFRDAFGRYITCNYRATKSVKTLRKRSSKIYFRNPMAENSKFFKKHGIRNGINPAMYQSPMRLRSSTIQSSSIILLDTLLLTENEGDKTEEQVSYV
D(1A) dopamine receptor, sequence (P21728 whole entry): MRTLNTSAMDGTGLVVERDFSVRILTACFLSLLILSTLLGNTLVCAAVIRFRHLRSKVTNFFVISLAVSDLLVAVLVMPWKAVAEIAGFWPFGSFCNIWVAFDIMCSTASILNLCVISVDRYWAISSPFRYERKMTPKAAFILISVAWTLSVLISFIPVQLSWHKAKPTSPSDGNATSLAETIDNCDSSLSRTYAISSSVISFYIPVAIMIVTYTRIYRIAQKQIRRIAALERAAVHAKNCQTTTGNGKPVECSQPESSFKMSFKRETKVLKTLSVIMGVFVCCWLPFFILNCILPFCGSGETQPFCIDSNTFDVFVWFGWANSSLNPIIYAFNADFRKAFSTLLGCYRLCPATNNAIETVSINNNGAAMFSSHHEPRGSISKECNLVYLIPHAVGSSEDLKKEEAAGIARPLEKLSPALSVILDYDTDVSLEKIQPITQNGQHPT
5-hydroxytryptamine receptor 2A, sequence (P28223 whole entry): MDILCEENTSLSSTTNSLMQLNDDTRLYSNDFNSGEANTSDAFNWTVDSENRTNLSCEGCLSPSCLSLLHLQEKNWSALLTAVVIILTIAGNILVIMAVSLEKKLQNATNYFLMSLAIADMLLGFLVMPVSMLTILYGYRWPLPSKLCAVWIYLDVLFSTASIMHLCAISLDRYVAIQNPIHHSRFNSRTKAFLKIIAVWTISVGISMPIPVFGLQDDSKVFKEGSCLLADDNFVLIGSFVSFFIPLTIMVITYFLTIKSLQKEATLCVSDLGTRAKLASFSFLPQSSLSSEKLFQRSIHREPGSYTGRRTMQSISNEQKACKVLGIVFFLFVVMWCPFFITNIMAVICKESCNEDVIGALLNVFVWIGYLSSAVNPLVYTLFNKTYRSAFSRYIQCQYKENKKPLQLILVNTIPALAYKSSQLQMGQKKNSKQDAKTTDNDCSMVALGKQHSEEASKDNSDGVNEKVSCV
D(2) dopamine receptor, sequence (P14416 whole entry): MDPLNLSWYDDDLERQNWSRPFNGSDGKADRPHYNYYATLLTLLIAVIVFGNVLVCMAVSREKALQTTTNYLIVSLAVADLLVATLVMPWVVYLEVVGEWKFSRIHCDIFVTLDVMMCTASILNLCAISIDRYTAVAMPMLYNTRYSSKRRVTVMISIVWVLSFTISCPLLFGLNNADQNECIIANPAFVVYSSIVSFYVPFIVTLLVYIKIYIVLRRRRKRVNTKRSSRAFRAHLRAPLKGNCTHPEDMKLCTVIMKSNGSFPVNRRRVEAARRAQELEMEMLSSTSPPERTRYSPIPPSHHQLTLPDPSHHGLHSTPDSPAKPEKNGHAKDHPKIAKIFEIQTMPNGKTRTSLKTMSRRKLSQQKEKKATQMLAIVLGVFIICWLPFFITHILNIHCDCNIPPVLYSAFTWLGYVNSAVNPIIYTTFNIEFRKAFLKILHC

Ki (D(1A) dopamine receptor) | Ki (D(2) dopamine receptor) | Ki (D(1B) dopamine receptor) | Activity [1] | Activity [2] | Ki [3] | Ki (D(4) dopamine receptor) | IC50 [4] | half-life [5] | concentration at 2 h [6] | Kp at 0.5 h [7] | concentration at 0.5 h [8] | concentration at 2 h [9] | AUC(0-t) [10] | Kp at 2 h [11] | half-life [12] | Cmax [13] | clearance [14] | Kp at 0.5 h [15] | Tmax [16] | SMILES | further results
1070 nM | 1230 nM | > 5000 nM | Active | Not Active | 50.1 nM | 851 nM | 860 nM |  |  |  |  |  |  |  |  |  |  |  |  | CCCN(CCCCNC(=O)c1ccc(-c2ccccn2)cc1)C[C@H]1C[C@@H]1c1cc(F)ccc1OC.Cl | 
4900 nM | 1350 nM | > 5000 nM | Active | Not Active | 1120 nM | 575 nM | 14500 nM | 2.64 h | 8.4 ng/mL | 1.19 | 530 ng/mL | 12.7 ng/mL | 49.5 ng·h/mL | 0.79 | 0.437 h | 43.2 ng/mL | 126 mL/min/kg | 0.49 | 0.25 h | CCCN(CCCCNC(=O)c1ccc(-c2ccccn2)cc1)C[C@@H]1C[C@H]1c1cc(F)ccc1OC.Cl | concentration at 2 h [17]: 6.57 ng/mL; concentration at 2 h [18]: 19.4 ng/mL; concentration at 0.5 h [19]: 8.21 ng/mL; concentration at 0.5 h [20]: 446 ng/mL; MRT [21]: 0.415 h; concentration at 0.5 h [22]: 16.8 ng/mL; bioavailability [23]: 3.8%; Vd [24]: 3.13 L/kg; MRT [25]: 3.72 h; AUC(0-t) [26]: 660 ng·h/mL; Kp at 2 h [27]: 1.53
1350 nM |  | > 5000 nM | Active | Not Active | 417 nM | 676 nM | 10100 nM | 2.12 h | 44.1 ng/mL | 1.92 | 980 ng/mL | 118 ng/mL | 254 ng·h/mL | 0.207 | 0.576 h | 118 ng/mL | 84.8 mL/min/kg | 0.23 | 0.5 h | CCCN(CCCCNC(=O)c1ccc(-c2ccccn2)cc1)C[C@@H]1C[C@H]1c1cccc(Cl)c1Cl.Cl | concentration at 2 h [17]: 9.1 ng/mL; concentration at 2 h [18]: 227 ng/mL; concentration at 0.5 h [19]: 26.7 ng/mL; concentration at 0.5 h [20]: 511 ng/mL; MRT [21]: 0.808 h; concentration at 0.5 h [22]: 118 ng/mL; bioavailability [23]: 13%; Vd [24]: 4.11 L/kg; MRT [25]: 2.77 h; AUC(0-t) [26]: 976 ng·h/mL; Kp at 2 h [27]: 1.93
1290 nM | 676 nM | > 5000 nM | Active | Not Active | 427 nM | 813 nM | 16100 nM | 2.08 h | 16.4 ng/mL | 12.7 | 3420 ng/mL | 82.6 ng/mL | 81.1 ng·h/mL | 1.61 | 1.51 h | 37.3 ng/mL | 134 mL/min/kg | 0.82 | 0.25 h | CCCN(CCCCNC(=O)c1ccc2ccccc2c1)C[C@@H]1C[C@H]1c1cccc(Cl)c1Cl.Cl | concentration at 2 h [17]: 23.2 ng/mL; concentration at 2 h [18]: 913 ng/mL; concentration at 0.5 h [19]: 23.2 ng/mL; concentration at 0.5 h [20]: 270 ng/mL; MRT [21]: 2.58 h; concentration at 0.5 h [22]: 28.4 ng/mL; bioavailability [23]: 6.6%; Vd [24]: 20.8 L/kg; MRT [25]: 2.59 h; AUC(0-t) [26]: 616 ng·h/mL; Kp at 2 h [27]: 11.1
